{
  "source": "ChEMBL document CHEMBL3856274",
  "about": "“Sydnone Cycloaddition Route to Pyrazole-Based Analogs of Combretastatin A4” (J Med Chem, 2016)",
  "key": {"HUVEC [1]": {"test_system": "HUVEC", "assay": "Growth inhibition of HUVEC after 72 hrs by crystal violet staining-based assay", "type": "functional", "conditions": "Homo sapiens", "method_in_brief": "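HUVECs at 5 × 10^3/well on gelatin-coated plates were allowed to adhere for 24 h, then given a drug concentration series in EBM (≥8 wells per concentration) for 72 h at 37 °C. Cells were fixed in 3.7% formalin and stained with 1% crystal violet, which was solubilized in 10% acetic acid and read at A590 with background correction. % growth inhibition from ≥3 independent experiments was plotted against log concentration to give GI50.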"}, "HUVEC [2]": {"test_system": "HUVEC", "assay": "Disruption of interphase microtubule in HUVEC assessed as change in cell shape at 250 nM after 30 mins by DAPI staining-based immunofluorescence assay", "conditions": "Homo sapiens", "method_in_brief": "(§1)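 HUVECs (supplemented medium, 10% FCS final, used up to 5 passages) plated on fibronectin-coated chamber slides at 2.5 × 10^4 or 5 × 10^4 cells/well. Treated with drug (dilutions in EBM from 20 mM DMSO stock) or vehicle for 30 min. Then fixed in 3.7% formalin, permeabilized in 0.1% Triton X-100, and stained for β-tubulin (antibody), F-actin (phalloidin) and nuclei (DAPI).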"}, "HUVEC [3]": {"test_system": "HUVEC", "assay": "Disruption of interphase microtubule in HUVEC assessed as change in cell morphology at 250 nM after 30 mins by DAPI staining-based immunofluorescence assay", "conditions": "Homo sapiens", "method_in_brief": "as §1"}, "HUVEC [4]": {"test_system": "HUVEC", "assay": "Disruption of interphase microtubule in HUVEC assessed as change in cell shape and morphology at 250 nM preincubated for 30 mins followed by compound washout measured after 60 mins by DAPI staining-based immunofluorescence assay", "conditions": "Homo sapiens", "method_in_brief": "(§2)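 HUVECs on fibronectin-coated chamber slides were exposed to 250 nM drug or vehicle for 30 min at 37 °C. Cells were washed four times with serum-containing medium, incubated 30 min, washed again and incubated a further 30 min (60 min recovery). They were then fixed in 3.7% formalin, permeabilized with 0.1% Triton X-100, and stained for β-tubulin, F-actin (phalloidin) and DAPI.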"}, "HUVEC [5]": {"test_system": "HUVEC", "assay": "Induction of HUVEC monolayer permeability assessed as increase in passage of FITC-dextran through cell monolayer at 50 nM preincubated for 30 mins followed by compound washout and addition of FITC-dextran for 30 mins by fluorescence assay", "type": "functional, cell-based", "conditions": "Homo sapiens", "method_in_brief": "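HUVECs seeded at 5 × 10^4 per fibronectin-coated 3 µm-pore insert and cultured 5 days to a confluent monolayer. Drug 50 nM for 30 min at 37 °C, then replaced with FITC-dextran (0.8 mg/mL) for 30 min. Lower-well fluorescence read at ex 488/em 525 and expressed as % of a cell-free insert. Mean of 3 independent experiments ± SEM.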"}, "HUVEC [6]": {"test_system": "HUVEC", "assay": "Disruption of interphase microtubule in HUVEC assessed as formation of actin stress fiber at 250 nM preincubated for 30 mins followed by compound washout measured after 60 mins by DAPI staining-based immunofluorescence assay", "type": "cell-based", "conditions": "Homo sapiens", "method_in_brief": "as §2"}, "HUVEC [7]": {"test_system": "HUVEC", "assay": "Activation of ROCK in HUVEC assessed as phosphorylation of myosin light chain at 50 to 500 nM after 15 mins by Western blot method", "type": "cell-based", "conditions": "Homo sapiens", "method_in_brief": "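HUVECs seeded on gelatin at 5 × 10^4 cells/well and grown 7 days without medium change. Drugs diluted in EBM from 20 mM DMSO stock and applied 15 min. Proteins extracted in LDS buffer. Western blot for dually phosphorylated MLC, with actin reprobe for loading. Band intensity given as fold-change over vehicle. Mean of 3-4 independent experiments ± SEM.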"}, "SW1222": {"test_system": "SW1222", "assay": "Induction of necrosis in human SW1222 cells xenografted in SCID mouse at 0.227 mmol/kg administered as single dose measured after 24 hrs by hematoxylin/eosin staining-based microscopic method", "type": "functional, cell-based", "method_in_brief": "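SW1222 cells (5 × 10^6) injected s.c. into the rear dorsum of female SCID mice (8–12 weeks). Tumours treated at about 8 mm mean diameter with a single dose of 0.227 mmol/kg in […]/NaCl, 10 mL/kg. Tumours excised at 24 h. Necrosis scored on 5 µm H&E sections by Chalkley point counting.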"}, "[8]": {"assay": "Toxicity in SCID mouse", "type": "organism-based", "conditions": "in vivo"}, "HUVEC [9]": {"test_system": "HUVEC", "assay": "Disruption of interphase microtubule in HUVEC assessed as formation of actin stress fiber at 1 uM after 90 mins by phalloidin/DAPI staining-based immunofluorescence assay", "type": "cell-based", "conditions": "Homo sapiens", "method_in_brief": "(§3)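 HUVECs seeded on fibronectin-coated chamber slides. Drug diluted in EBM from 20 mM DMSO stock. Exposure 250 nM for 30 min or 1 µM for 90 min. Fixed in 3.7% formalin and permeabilised in 0.1% Triton X-100. Stained for β-tubulin by antibody, F-actin by phalloidin and nuclei by DAPI, then imaged by immunofluorescence.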"}, "HUVEC [10]": {"test_system": "HUVEC", "assay": "Disruption of interphase microtubule in HUVEC assessed as change in cell morphology at 1 uM after 90 mins by DAPI staining-based immunofluorescence assay", "conditions": "Homo sapiens", "method_in_brief": "as §3"}, "HUVEC [11]": {"test_system": "HUVEC", "assay": "Disruption of interphase microtubule in HUVEC assessed as formation of actin stress fiber at 250 nM after 30 mins by phalloidin/DAPI staining-based immunofluorescence assay", "type": "cell-based", "conditions": "Homo sapiens", "method_in_brief": "as §3"}},
  "note": "Activity calls are given as the source filed them. The calls are words filed in the database; no cut-off is given here.",
  "data": [
    {"smiles": "COc1ccc(-c2c(-c3cc(OC)c(OC)c(OC)c3)cnn2Cc2ccccc2)cc1O", "values": [
      {"measurement": "GI50", "setting": "HUVEC [1]", "result": "> 750", "unit": "nM"}
    ]},
    {"smiles": "COc1ccc(-c2ccnn2-c2cc(OC)c(OC)c(OC)c2)cc1O", "values": [
      {"measurement": "GI50", "setting": "HUVEC [1]", "result": 28, "unit": "nM"},
      {"measurement": "Activity", "setting": "HUVEC [2]", "result": "Active"},
      {"measurement": "Activity", "setting": "HUVEC [3]", "result": "Active"}
    ]},
    {"smiles": "COc1ccc(-c2cnn(C)c2-c2cc(OC)c(OC)c(OC)c2)cc1O", "values": [
      {"measurement": "GI50", "setting": "HUVEC [1]", "result": 68, "unit": "nM"}
    ]},
    {"smiles": "COc1ccc(-c2cn[nH]c2-c2cc(OC)c(OC)c(OC)c2)cc1O", "values": [
      {"measurement": "GI50", "setting": "HUVEC [1]", "result": "> 5000", "unit": "nM"}
    ]},
    {"smiles": "COc1ccc(-c2cnn(Cc3ccccc3)c2-c2cc(OC)c(OC)c(OC)c2)cc1O", "values": [
      {"measurement": "GI50", "setting": "HUVEC [1]", "result": "> 2500", "unit": "nM"}
    ]},
    {"smiles": "COc1ccc(-c2[nH]ncc2-c2cc(OC)c(OC)c(OC)c2)cc1O", "values": [
      {"measurement": "Activity", "setting": "HUVEC [4]", "result": "Active"},
      {"measurement": "Activity", "setting": "HUVEC [5]", "result": "Active"},
      {"measurement": "GI50", "setting": "HUVEC [1]", "result": 7, "unit": "nM"},
      {"measurement": "Activity", "setting": "HUVEC [6]", "result": "Active"},
      {"measurement": "Activity", "setting": "HUVEC [2]", "result": "Active"},
      {"measurement": "Activity", "setting": "HUVEC [7]", "result": "Active"},
      {"measurement": "Activity", "setting": "HUVEC [3]", "result": "Active"},
      {"measurement": "Activity", "setting": "SW1222", "result": "Active"},
      {"measurement": "MTD", "setting": "[8]", "result": "> 162", "unit": "mg/kg"}
    ]},
    {"smiles": "COc1ccc(-c2cn(C)nc2-c2cc(OC)c(OC)c(OC)c2)cc1O", "values": [
      {"measurement": "GI50", "setting": "HUVEC [1]", "result": "> 5000", "unit": "nM"}
    ]},
    {"smiles": "COc1cc2c(c(OC)c1OC)-c1ccc(OC)c(=O)cc1[C@@H](NC(C)=O)CC2", "note": "[COLCHICINE]", "values": [
      {"measurement": "GI50", "setting": "HUVEC [1]", "result": 25, "unit": "nM"},
      {"measurement": "Activity", "setting": "HUVEC [9]", "result": "Active"},
      {"measurement": "Activity", "setting": "HUVEC [10]", "result": "Active"}
    ]},
    {"smiles": "COc1ccc(-c2cn(Cc3ccccc3)nc2-c2cc(OC)c(OC)c(OC)c2)cc1O", "values": [
      {"measurement": "GI50", "setting": "HUVEC [1]", "result": "> 5000", "unit": "nM"}
    ]},
    {"smiles": "COc1ccc(-n2nccc2-c2cc(OC)c(OC)c(OC)c2)cc1O", "values": [
      {"measurement": "GI50", "setting": "HUVEC [1]", "result": "> 750", "unit": "nM"}
    ]},
    {"smiles": "COc1ccc(-c2c(-c3cc(OC)c(OC)c(OC)c3)cnn2C)cc1O", "values": [
      {"measurement": "GI50", "setting": "HUVEC [1]", "result": 118, "unit": "nM"}
    ]},
    {"smiles": "COc1ccc(-c2nn(C)cc2-c2cc(OC)c(OC)c(OC)c2)cc1O", "values": [
      {"measurement": "GI50", "setting": "HUVEC [1]", "result": 256, "unit": "nM"}
    ]},
    {"smiles": "COc1ccc(-c2nn(Cc3ccccc3)cc2-c2cc(OC)c(OC)c(OC)c2)cc1O", "values": [
      {"measurement": "GI50", "setting": "HUVEC [1]", "result": "> 2000", "unit": "nM"}
    ]},
    {"smiles": "COc1ccc(/C=C\\c2cc(OC)c(OC)c(OC)c2)cc1OP(=O)(O)O", "note": "[FOSBRETABULIN DISODIUM]", "values": [
      {"measurement": "Activity", "setting": "HUVEC [5]", "result": "Active"},
      {"measurement": "GI50", "setting": "HUVEC [1]", "result": 8, "unit": "nM"},
      {"measurement": "Activity", "setting": "HUVEC [7]", "result": "Active"},
      {"measurement": "Activity", "setting": "HUVEC [3]", "result": "Active"},
      {"measurement": "Activity", "setting": "HUVEC [11]", "result": "Active"},
      {"measurement": "Activity", "setting": "SW1222", "result": "Active"}
    ]}
  ]
}
